Rtt109 Vps75: C. albicans Rtt109 histone acetyltransferase inhibition. Q5AAJ8. purified Rtt109/Vps75, ThioGlo CoA-SH fluorescence, 4 h. inhibition, % at 34.9 µM. 330,000 compounds, 0.16% hits. AID 540336;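 active = inhibition of at least 50% in every replicate; inconclusive = best replicate reaches 50% inhibition but some replicates fall short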
Target sequence (Q5AAJ8 whole entry, looked up): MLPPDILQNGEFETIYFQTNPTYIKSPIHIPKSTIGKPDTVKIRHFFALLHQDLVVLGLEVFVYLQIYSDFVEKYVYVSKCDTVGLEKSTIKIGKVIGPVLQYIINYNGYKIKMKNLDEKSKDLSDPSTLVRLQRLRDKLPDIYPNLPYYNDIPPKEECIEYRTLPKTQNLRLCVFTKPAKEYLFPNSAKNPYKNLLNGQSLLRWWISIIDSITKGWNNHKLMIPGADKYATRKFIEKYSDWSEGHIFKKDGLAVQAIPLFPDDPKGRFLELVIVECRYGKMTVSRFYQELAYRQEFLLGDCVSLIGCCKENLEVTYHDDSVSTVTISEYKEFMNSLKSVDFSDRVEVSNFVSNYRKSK
PfHsp90 set2: growth inhibition of yeast expressing Plasmodium Hsp90 | inhibition, % at 9.4 µM | 310,000 compounds, 0.32% hits | S. cerevisiae expressing PfHsp90, BacTiter-Glo ATP, 48 h; yeast lacking PDR1 and PDR3 efflux regulators;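 active = every replicate shows inhibition above about 80%, whatever the replicate mean, limit read from the data; inconclusive = mean inhibition reaches the set limit but some replicate falls short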
Env fusion inh: blocks HIV Env-driven cell-cell fusion | 360,000 compounds, 1.1% hits | HeLa-JRFL Env/CEM21 cell fusion, luciferase | inhibition, % at 12.3 µM;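 active = mean replicate inhibition score of at least 50 and every replicate individually at or above 50; inconclusive = only one of the two criteria met; inactive = mean below 50 and not all replicates reaching 50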
PAX8 inh HTS: PAX8 transcriptional activity inhibition. RMG-I TPO-luciferase reporter, SteadyGlo, 24 h. inhibition, % at 12.6 µM. 360,000 compounds, 1.2% hits. AID 652154;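 active = mean replicate inhibition at least 60% with every replicate also reaching 60%; inconclusive = only one of the two criteria is met; inactive = mean below 60% and not all replicates reaching 60%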;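 also: luciferase light reporting Pax8 driven TPO promoter activity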
N-glyco inh: blocks N-linked glycosylation in D54 reporter cells; D54 ERlucT glycosylation luciferase reporter, 24 h; percent of 100 nM tunicamycin response; reporter increase, % at 12.5 µM; 360,000 compounds, 0.23% hits; AID 588692;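 active = mean luciferase reporter signal, scaled so untreated is 0 and the glycosylation-blocking control 100, at or above a set limit in every replicate; inconclusive = mean reaches the limit but not every replicate does; inactive = mean below the limit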;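 also: luciferase carries N-glycosylation sites so blocking glycosylation raises the light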
Arrestin-AP2 inh: human beta-arrestin and AP2 interaction inhibition. FITC-arrestin peptide / GST-AP2 beads, flow cytometry; AP2 beta2 appendage carries R879A mutation. inhibition, % at 10 µM. 340,000 compounds, 0.31% hits. AID 504490;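 active = inhibition above a set limit, near 3 SD of compounds lacking own fluorescence, cut at about 54% in these data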
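System: GST-AP2 R879A bound to glutathione beads, E. coli-expressed. Also added: 50 nM FITC-arrestin peptide. Schedule: compound with beads 12 min RT, then probe 1 h RT. Signal: bead flow cytometry, FITC channel. Read-out basis: percent response.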
Numbers stand for hits; n = inactive; u = inconclusive; x = no result shown; ! = not confirmed by another sample; [ ] = another dose, or the depositor's remark. This is a sample that favours compounds with a hit; in the whole collection about 2.3% have one here.

SMILES	Rtt109 Vps75	PfHsp90 set2	Env fusion inh	PAX8 inh HTS	N-glyco inh	Arrestin-AP2 inh
C[C@@H]1CN([C@@H](C)CO)S(=O)(=O)c2ccc(C#Cc3ccccc3)cc2O[C@H]1CN(C)C(=O)Nc1ccc2c(c1)OCO2	x	x	n	n	x	x
O=C(Cc1ccccn1)N[C@@H]1CC[C@@H](CCn2cc(-c3ccccc3)nn2)O[C@H]1CO	x	x	n	99.2	x	x
Cc1noc(C)c1S(=O)(=O)Nc1ccc2c(c1)C(=O)N([C@H](C)CO)C[C@H](C)[C@@H](CN(C)Cc1ccc(C(F)(F)F)cc1)OCCCC[C@H](C)O2	x	x	n	72	x	x
Cc1cc(OCC(=O)NCC(c2cccs2)N2CCOCC2)ccc1C(C)C (centres undefined)	n	x	59	n	n	n
COC(=O)CNC(c1ccccc1)c1cc(Br)ccc1NC(=O)OCc1ccccc1 (centres undefined)	n	n	x	x	n	n
COCC1CCCN(Cc2cn(Cc3ccccc3)nc2-c2cc3ccccc3o2)C1 (centres undefined)	n	x	58	n	n	n
CC(C1CC1)N(Cc1ccccc1)C(=S)Nc1cccc(C(F)(F)F)c1 (centres undefined)	n	n	x	118	n	n
O=C(C[C@@H]1CC[C@@H]2[C@H](COC[C@@H](O)CN2Cc2cccc(C(F)(F)F)c2)O1)NCc1ccncc1	x	x	x	n	x	x
C[C@H](CO)N1C[C@H](C)[C@H](CN(C)Cc2ccc(C(F)(F)F)cc2)OCCCC[C@H](C)Oc2ccc(NS(=O)(=O)c3ccccc3)cc2C1=O	x	x	n	99.3	x	x
C[C@@H]1CN([C@@H](C)CO)C(=O)c2cc(NC(=O)Nc3ccc(C(F)(F)F)cc3)ccc2O[C@@H](C)CCCCO[C@@H]1CN(C)S(=O)(=O)c1ccc(Cl)cc1	x	x	n	n	x	x
C[C@H](CO)N1C[C@H](C)[C@H](CN(C)Cc2ccc(-c3ccccc3)cc2)Oc2ccc(NC(=O)Cc3ccccc3)cc2CC1=O	x	x	n	66	x	x
C/C=C/c1ccc2c(c1)O[C@H](CN(C)C(=O)c1cnccn1)[C@H](C)CN([C@H](C)CO)S2(=O)=O	x	x	n	n	x	x
C[C@@H]1CN([C@H](C)CO)C(=O)c2cc(NC(=O)CCCN(C)C)ccc2O[C@H]1CN(C)S(C)(=O)=O	x	x	n	n	x	x
CCc1nnc(NC(=O)CN2C(=O)c3ccccc3C2=O)s1	55	n	x	x	n	n
O=C(Cc1ccncc1)N[C@H]1CC[C@@H](CCn2cc(-c3ccccc3F)nn2)O[C@@H]1CO	x	x	71.9[16.7 µM]	n	x	x
Cc1ccccc1OCC(=O)N/N=C/c1ccc([N+](=O)[O-])o1	n	n	n	n	n	n
CCNC(=O)C[C@@H]1CC[C@H]2[C@@H](COC[C@@H](O)CN2C(=O)c2ccccn2)O1	x	x	n	n	x	x
O=C(C[C@@H]1C[C@H]2c3cc(NC(=O)Nc4ccccc4)ccc3O[C@H]2[C@H](CO)O1)NCc1cccc(F)c1	x	x	x	n	x	x
CC(C)C[C@@]12C(=O)N(c3cccc(F)c3)C(=O)N1[C@H](c1ccc(Cl)cc1)[C@@H]1C(=O)N(C3CCCCC3)C(=O)[C@@H]12	n	n	95	n	n	n
NC(=O)C1CCN(c2oc(-c3ccccc3)nc2S(=O)(=O)c2ccc(Br)cc2)CC1	n	n	n	n	n	n
Cc1ccccc1S(=O)(=O)N1C[C@H](O)COC[C@@H]2O[C@@H](CC(=O)N3CCC(Cc4ccccc4)CC3)CC[C@H]21	x	x	x	n	x	x
CC(C)(C)N1C(=O)[C@H]2[C@@H](c3ccc(Br)cc3)N3C(=O)N(c4cccc(Cl)c4)C(=O)[C@@]3(Cc3ccccc3)[C@H]2C1=O	n	n	n	n	n	n
CCC(=O)N(C)C[C@@H]1Oc2cc(C#Cc3ccccc3)ccc2S(=O)(=O)N([C@@H](C)CO)C[C@H]1C	x	x	59[16.7 µM]	n	x	x
Cn1c(Cn2cnc([N+](=O)[O-])n2)nnc1SCC(=O)Nc1ccccc1	n	n	x	81	n	n
Cc1ccc(S(=O)(=O)Nc2ccc3c(c2)C(=O)N([C@@H](C)CO)C[C@@H](C)[C@H](CN(C)C(=O)NC2CCCCC2)OCCCC[C@H](C)O3)cc1	x	x	n	n	x	x
SMILES	Rtt109 Vps75	PfHsp90 set2	Env fusion inh	PAX8 inh HTS	N-glyco inh	Arrestin-AP2 inh
Cn1c(CCN2CCN(c3ccccn3)CC2)nc2cc(NS(=O)(=O)c3ccc(Cl)cc3)ccc21	n	n	n	90	n	n
C[C@@H]1CN([C@@H](C)CO)C(=O)c2cc(NC(=O)Nc3cccc4ccccc34)ccc2O[C@@H](C)CCCCO[C@@H]1CN(C)C(=O)Nc1ccccc1	x	x	n	n	x	x
COc1ccc([Si](C)(C)[C@@H]2[C@@H](CCO)O[C@]3(C(=O)N(Cc4ccc(NC(=O)[C@H](C)O)cc4)c4ccccc43)[C@H]2C)cc1	x	x	n	101.1	x	x
Cc1ccc(S(=O)(=O)N(C)C[C@H]2Oc3cc(C#Cc4ccncc4)ccc3S(=O)(=O)N([C@H](C)CO)C[C@H]2C)cc1	x	x	x	89	x	x
Cc1ccccc1NC(=O)c1sc2nc3c(c(-c4ccco4)c2c1N)CCC3	n	n	x	x	n	n
CCCOc1ccc(C(=O)OCC(=O)c2c(N)n(C)c(=O)n(C)c2=O)cc1OCC	n	n	n	n	n	n
C[C@@H]1CN([C@H](C)CO)S(=O)(=O)c2ccc(Br)cc2O[C@H]1CN(C)C(=O)C1CCC1	x	x	n	x	x	x
CC(=O)c1ccc(N/N=C(/C(N)=O)C2=NC(C)(C)Cc3ccccc32)cc1	n	n	n	n	n	n
CC(C)NC(=O)N(C)C[C@H]1Oc2ncc(-c3cncnc3)cc2C(=O)N([C@@H](C)CO)C[C@H]1C	x	x	n	n	x	x
C=CCN1C(=O)[C@]2(O[C@H](CCn3cc([C@H](O)c4ccccc4)nn3)[C@@H]([Si](C)(C)c3ccc(OC)cc3)[C@@H]2C)c2cc(N3CCC3=O)ccc21	x	x	n	n	x	x
COc1ccc(S(=O)(=O)N(C)C[C@@H]2OCCCC[C@H](C)Oc3ccc(NC(=O)Nc4ccc5c(c4)OCO5)cc3C(=O)N([C@H](C)CO)C[C@@H]2C)cc1	x	x	n	n	x	x
Cc1cc(C(=O)Nc2ccc3c(c2)C(=O)N(C)[C@H]2CC[C@H](CC(=O)N[C@H](C)c4ccccc4)O[C@H]2CO3)no1	x	x	n	n	x	x
COc1ccccc1OCC(=O)N/N=C/C=C/c1ccc([N+](=O)[O-])o1	n	n	n	n	58	n
COc1cc(/C=C2\SC(N)=NC2=O)cc(OC)c1	n	n	58.8	n	n	n
CCc1csc(N2[C@@H](C#N)[C@@H](c3ccc(C4=CCCC4)cc3)[C@@H]2CO)n1	x	x	n	n	x	x
C[C@@H]1CN([C@H](C)CO)C(=O)c2cc(NS(=O)(=O)c3ccccc3)ccc2O[C@@H](C)CCCCO[C@H]1CN(C)Cc1ccc(C(F)(F)F)cc1	x	x	n	102.4	x	x
COC(=O)C[C@@H]1CC[C@H]2[C@H](COc3ccc(NS(=O)(=O)c4ccccc4Cl)cc3C(=O)N2C)O1	x	x	n	n	x	x
Oc1ccc(Cl)cc1/C=C/c1ccc2cccc(O)c2n1	n	105	n	n	n	n
CC1CCN(c2nc(CN3CCCCC3)nc3scc(-c4ccccc4)c23)CC1	61.0	n	n	n	n	n
COc1ccc([Si](C)(C)[C@H]2[C@H](CCO)O[C@@]3(C(=O)N(Cc4ccc(N5CCOC5=O)cc4)c4ccccc43)[C@@H]2C)cc1	x	x	n	106.7	x	x
